From PMC4547841 (Bioorganic & medicinal chemistry letters, 2013)

Columns and labels:
[1] = system: heat shock response; experiment: Heat shock response; assay type: cell-based; details: HeLa; 17-AAG 100 nM and 1 μM, CA1 and SM145 5 μM and 50 μM; hsp70, hsp90, HSF1 levels
[2] = system: hsp90; experiment: Luciferase refolding assays; assay type: biochemical; details: 17-AAG 1 μM, SM145 50 μM (Figure 3); CA1 in Supplemental Figure S3
How it was run: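 Refolding of heat-denatured firefly luciferase, read as luciferase activity over time up to 2 h, in two systems: rabbit reticulocyte lysate, and a pure protein system with 1μM hsp70, 0.2μM hsp40, 0.1μM HOP and 0.5μM hsp90. Test compounds at 1μM or 50μM. n=3, mean±SEM.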

[3] = system: hsp70; experiment: hsp70 protein level in HeLa cell lysate, western blot; assay type: cell-based; details: normalized to GAPDH and DMSO control, n≥3
How it was run: (§1)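 HeLa cells treated with test compounds at two concentrations each (100nM and 1μM, or 5μM and 50μM). Cell lysates analysed by western blot. Bands quantitated by densitometry, normalized to GAPDH and to DMSO control. n≥3, mean±SEM.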

[4] = system: HeLa cells; details: assay not described; HeLa treated at IC50 and ten-fold over IC50; ref [36]; cited from earlier work
[5] = system: FKBP52; experiment: FKBP52 protein level in HeLa cell lysate, western blot; assay type: cell-based; details: n≥3
How it was run: as §1

[6] = system: glucocorticoid receptor (GR); experiment: Glucocorticoid receptor; assay type: cell-based; details: HeLa; 17-AAG 100 nM and 1 μM; n≥3
How it was run: as §1

[7] = system: hsp90 and TOM70; experiment: TPR co-chaperone and hsp90 binding assay, TOM70
How it was run: (§2)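 Binding of each TPR co-chaperone (Unc45, CHIP, TOM70, HOP, Cyp40, FKBP52, FKBP51) to hsp90 measured with increasing test compound, 0–5μM or 0–10μM depending on compound.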

[8] = system: FKBP51; experiment: FKBP51 protein level in HeLa cell lysate, western blot; assay type: cell-based; details: n≥3
How it was run: as §1

[9] = system: HSF1; experiment: HSF1 protein level in HeLa cell lysate, western blot; assay type: cell-based; details: 17-AAG 100 nM and 1 μM, normalized to GAPDH and DMSO control, n≥3
How it was run: as §1

[10] = system: hsp90 and FKBP51; experiment: TPR co-chaperone and hsp90 binding assay, FKBP51
How it was run: as §2

[11] = system: hsp90; experiment: hsp90 protein level in HeLa cell lysate, western blot; assay type: cell-based; details: 17-AAG 100 nM and 1 μM, normalized to GAPDH and DMSO control, n≥3
How it was run: as §1

[12] = system: hsp90 and immunophilins; details: millimolar concentration; ref [28]; cited from earlier work
[13] = system: hsp90 and Cyp40; experiment: TPR co-chaperone and hsp90 binding assay, Cyp40; details: CA1 at 10 μM
How it was run: as §2

[14] = system: hsp90 and Unc45; experiment: TPR co-chaperone and hsp90 binding assay, Unc45; details: CA1 0–10 μM
How it was run: as §2

[15] = system: hsp90 and CHIP; experiment: TPR co-chaperone and hsp90 binding assay, CHIP; details: CA1 at 10 μM
How it was run: as §2

[16] = system: hsp90 and HOP; experiment: TPR co-chaperone and hsp90 binding assay, HOP; details: CA1 0–10 μM; some Figure 5 data marked * previously published, ref [31]
[17] = system: hsp90 and FKBP52; experiment: TPR co-chaperone and hsp90 binding assay, FKBP52; details: CA1 0–10 μM; some Figure 5 data marked * previously published, ref [31]
[18] = 17-AAG 100 nM and 1 μM, normalized to GAPDH, compared to DMSO

SMILES: C=CCNC1=C2C[C@@H](C)C[C@H](OC)[C@H](O)[C@@H](C)/C=C(\C)[C@H](OC(N)=O)[C@@H](OC)/C=C\C=C(/C)C(=O)NC(=CC1=O)C2=O [17-AAG]
- heat shock response triggered [1]: triggering the heat shock response
- luciferase activity over time [2]: reduce the luciferase activity over time
- hsp70 protein level, fold increase ([3]; 17-AAG 100 nM and 1 μM): ~ 2.5 fold
- IC50 [4]: ~100 nM
- FKBP52 protein level, fold increase [5, 18]: ~ 4 fold
- GR protein level [6]: no change
- inhibition of TOM70 binding to hsp90 ([7]; 17-AAG at 5 μM): only partially inhibits
- FKBP51 protein level, fold increase [8, 18]: ~ 2 fold
- HSF1 protein level, fold increase [9]: ~4 fold
- inhibition of FKBP51 binding to hsp90 ([10]; 17-AAG at 5 μM): only partially inhibits
- hsp90 protein level, fold increase [11]: ~3 fold

SMILES: CO[C@@H]1[C@@H](OC(N)=O)[C@@H](O)[C@H](Oc2ccc3c(O)c(NC(=O)c4ccc(O)c(CC=C(C)C)c4)c(=O)oc3c2C)OC1(C)C [novabiocin]
- disruption of immunophilins from binding to hsp90 [12]: disrupts immunophilins from binding to hsp90

SMILES: CO[C@H]1[C@H](OC(=O)c2ccc(C)[nH]2)[C@H](O)[C@@H](Oc2ccc3c(O)c(NC(=O)c4c[nH]c(C(=O)Nc5c(O)c6ccc(O[C@H]7OC(C)(C)[C@@H](OC)[C@H](OC(=O)c8ccc(C)[nH]8)[C@@H]7O)c(C)c6oc5=O)c4C)c(=O)oc3c2C)OC1(C)C [CA1, coumermycin A1]
- heat shock response triggered [1]: the HSR was not triggered
- luciferase activity over time [2]: reduce the luciferase activity over time
- hsp70 protein level ([3]; 5 μM and 50 μM): maintenance of hsp70 protein levels
- inhibition of Cyp40 binding to hsp90 [13]: inhibiting
- effect on binding between hsp90 and Unc45 [14]: no impact
- FKBP52 protein level ([5]; CA1 at high concentrations, relative to control): slightly decreases
- inhibition of TOM70 binding to hsp90 ([7]; CA1 at 10 μM): inhibiting
- inhibition of CHIP binding to hsp90 [15]: inhibiting
- effect on binding between hsp90 and HOP [16]: no impact
- FKBP51 protein level ([8]; CA1 5 μM and 50 μM): little change
- effect on binding between hsp90 and FKBP51 ([10]; CA1 0–10 μM): no impact
- effect on binding between hsp90 and FKBP52 [17]: no impact
